Experimental data reported in ChEMBL document CHEMBL1132098, “2,7-diazabicyclo[3.3.0]octanes as novel h5-HT receptor agonists” (Bioorg Med Chem Lett, 1999).

Tests used:
[1] = molecular target: Serotonin 1 receptors; 5-HT1B & 5-HT1D (Homo sapiens) (UniProt P28222+P28221); assay: Selectivity ratio for h-5-HT 1B receptor to that of h5-HT 1D receptors.; assay type: protein assay
In short: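 Displacement of [3H]-5-HT binding at cloned human 5-HT1B and 5-HT1D receptors, with radioligand at roughly its KD for each receptor. Ratio obtained by dividing the mean IC50 values for the two receptors.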

[2] = molecular target: T1, 5-hydroxytryptamine receptor 1D (Homo sapiens, UniProt P28221); assay: Ability to displace [3H]- -5-HT binding to cloned 5-hydroxytryptamine 1D receptor stably expressed in chinese hamster cells (CHO cells); assay type: cell-based
T1 sequence (P28221 whole entry): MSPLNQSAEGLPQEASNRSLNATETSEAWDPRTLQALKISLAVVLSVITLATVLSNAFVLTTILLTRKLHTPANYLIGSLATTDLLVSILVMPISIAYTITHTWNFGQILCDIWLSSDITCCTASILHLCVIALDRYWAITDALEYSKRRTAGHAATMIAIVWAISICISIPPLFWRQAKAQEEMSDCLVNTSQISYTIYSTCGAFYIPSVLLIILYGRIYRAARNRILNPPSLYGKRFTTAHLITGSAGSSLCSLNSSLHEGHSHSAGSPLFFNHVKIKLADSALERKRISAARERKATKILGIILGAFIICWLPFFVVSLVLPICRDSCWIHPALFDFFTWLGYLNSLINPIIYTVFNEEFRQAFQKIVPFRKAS
In short: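 Human 5-HT1D receptor cloned and stably expressed in CHO cells. Displacement of [3H]-5-HT binding, with radioligand at roughly its KD for the receptor. At least three independent experiments, each run in duplicate. IC50 reported as geometric mean with limits derived from the SEM.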

[3] = Acid dissociation constant was determined; assay type: ADME
Rattus norvegicus [4] = assay: Drug concentration was measured in plasma samples originating from the hepatic portal vein (hpv) at 2 hr post administration; assay type: functional, organism-based
In short: (§1)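 Rats dosed orally at 3 mg/kg (5 mL/kg, aqueous formulation). Plasma taken from the hepatic portal vein and by cardiac puncture (systemic) at 0.5 and 2 h after dosing. Drug concentration reported in ng/mL.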

Rattus norvegicus [5] = assay: Drug concentration was measured in plasma samples originating from the cardiac puncture (systemic) at 2 h post administration; assay type: functional, organism-based; in short: as §1
Rattus norvegicus [6] = assay: Drug concentration was measured in plasma samples originating from the hepatic portal vein (hpv) at 0.5 hr post administration; assay type: functional, organism-based; in short: as §1
Rattus norvegicus [7] = assay: Drug concentration was measured in plasma samples originating from the cardiac puncture (systemic) at 0.5 hr post administration; assay type: functional, organism-based; in short: as §1
[8] = molecular target: T1, 5-hydroxytryptamine receptor 1D; assay: Maximum stimulation of [35S]GTP-gamma-S, binding expressed relative to the maximal effect produced by the 5-HT; assay type: functional
In short: (§2)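 Agonist-induced [35S]GTPγS binding measured in CHO cells stably transfected with the human 5-HT1D receptor. Maximal effect expressed as % of the 5-HT maximum.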

[9] = molecular target: T1, 5-hydroxytryptamine receptor 1D; assay: Measurement of agonist induced [35S]GTP-gamma-S, binding in CHO cells stably transfected with 5-hydroxytryptamine 1D receptor; assay type: functional, cell-based; in short: as §2

| SMILES | Selectivity [1] | IC50 [2] | pKa [3] | Absorption (Rattus norvegicus [4]) | Absorption (Rattus norvegicus [5]) | Absorption (Rattus norvegicus [6]) | Absorption (Rattus norvegicus [7]) | Efficacy [8] | EC50 [9] |
| --- | --- | --- | --- | --- | --- | --- | --- | --- | --- |
| CN1C[C@@H](CN(C#N)Cc2ccccc2)C[C@@H]1Cc1c[nH]c2ccc(-n3ccnc3)cc12 | 6.7 | 3.3 nM |  |  |  |  |  |  |  |
| CN(Cc1ccccc1)C[C@H]1C[C@H](Cc2c[nH]c3ccc(-n4ccnc4)cc23)N(C)C1 | 6.9 | 0.9 nM | 8.7 | 30 ng/mL | < 4 ng/mL | 21 ng/mL | < 4 ng/mL |  |  |
| c1ccc(CNC[C@@H]2CCN(CCc3c[nH]c4ccc(-n5cnnc5)cc34)C2)cc1 | 62 |  |  | < 5 ng/mL | < 5 ng/mL | < 5 ng/mL | < 5 ng/mL | 102 |  |
| CN1[C@@H](Cc2c[nH]c3ccc(-n4cnnc4)cc23)C[C@@H]2CN(Cc3ccc(F)cc3)C[C@@H]21 (racemic) | 13 | 0.8 nM |  |  |  |  |  | 88 | 2.9 nM |
| CN1[C@@H](Cc2c[nH]c3ccc(-n4cnnc4)cc23)C[C@@H]2CN(Cc3ccccc3)C[C@@H]21 (racemic) | 6.7 | 0.9 nM | 8.5 |  |  |  |  | 96 | 0.5 nM |
| CN1[C@@H](Cc2c[nH]c3ccc(-n4cnnc4)cc23)C[C@@H]2CN(CCc3cccc(F)c3)C[C@@H]21 (racemic) | 15 | 1.2 nM |  |  |  |  |  | 63 | 1.9 nM |
| CN1[C@@H](Cc2c[nH]c3ccc(-n4ccnc4)cc23)C[C@@H]2CN(Cc3ccccc3)C[C@@H]21 (racemic) | 8.4 | 0.7 nM |  | 105 ng/mL | 10 ng/mL | 558 ng/mL | 47 ng/mL | 69 | 1.2 nM |
